Reference: ChEMBL document CHEMBL4400581, “First Example of Catalytic Synthesis of Difurazanohexahydrohexaazapyrenes and in Vitro Study of Their Antitumor Activity” (2019)

Tests used:
Assay type in all cases: functional
[1] = test system: K562; experiment: Cytotoxicity against human K562 cells by MTT assay
Outline: (§1)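 Cytotoxicity was measured by MTT assay across a range of concentrations in human tumour lines, with etoposide as the reference drug. Results are expressed as CC50.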

[2] = test system: HeLa; experiment: Cytotoxicity against human HeLa cells by MTT assay; outline: as §1
[3] = test system: Jurkat; experiment: Cytotoxicity against human Jurkat cells by MTT assay; outline: as §1
[4] = test system: U-937; experiment: Cytotoxicity against human U937 cells by MTT assay; outline: as §1

Q: How did the Activity [1] turn out when C1CCCC(N2CN3c4nonc4N4CN(C5CCCCCC5)CN5c6nonc6N(C2)C3C45)CC1 (centres undefined) was run?
A: Dose-dependent effect

Q: And the CC50 [1]?
A: 690 nM

Q: What about the Activity [2] of the same molecule?
A: Dose-dependent effect

Q: What about the CC50 [2] of the same molecule?
A: 1210 nM

Q: What about the Activity [3] of the same molecule?
A: Dose-dependent effect

Q: What about the CC50 [3] of the same molecule?
A: 570 nM

Q: And the Activity [4]?
A: Dose-dependent effect

Q: What about the CC50 [4] of the same molecule?
A: 590 nM

Q: With C1CC1N1CN2c3nonc3N3CN(C4CC4)CN4c5nonc5N(C1)C2C34 (centres undefined) as the molecule, how does the Activity [1] read?
A: Dose-dependent effect

Q: What about the CC50 [1] of the same molecule?
A: 310 nM

Q: And the Activity [2]?
A: Dose-dependent effect

Q: And the CC50 [2]?
A: 420 nM

Q: What about the Activity [3] of the same molecule?
A: Dose-dependent effect

Q: And the CC50 [3]?
A: 270 nM

Q: What about the Activity [4] of the same molecule?
A: Dose-dependent effect

Q: What about the CC50 [4] of the same molecule?
A: 250 nM

Q: Which results are given for C1CCCC(N2CN3c4nonc4N4CN(C5CCCCCCC5)CN5c6nonc6N(C2)C3C45)CCC1 (centres undefined)?
A: Activity [1]: Dose-dependent effect; CC50 [1]: 740 nM; Activity [2]: Dose-dependent effect; CC50 [2]: 1370 nM; Activity [3]: Dose-dependent effect; CC50 [3]: 620 nM; Activity [4]: Dose-dependent effect; CC50 [4]: 580 nM
